ChEMBL document CHEMBL4304743, “Discovery of ( E)- N1-(3-Fluorophenyl)- N3-(3-(2-(pyridin-2-yl)vinyl)-1 H-indazol-6-yl)malonamide (CHMFL-KIT-033) as a Novel c-KIT T670I Mutant Selective Kinase Inhibitor for Gastrointestinal Stromal Tumors (GISTs)” (J Med Chem, 2019)
Active and inactive are the calls of the source. The calls are words filed in the database; no cut-off is given here.

Test system: Mast/stem cell growth factor receptor Kit (Homo sapiens), P10721 [UNDEFINED MUTATION]
Assay: Inhibition of c-KIT 560 to 578 deletion/T670I double mutant in human GIST5R cells assessed as reduction in AKT phosphorylation at S473 residue at 0.1 uM to 3 uM after 1 hr by Western blot analysis
Format: cell-based
In short: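 Serial compound dilutions applied for 1 h to GIST-T1, GIST-T1-T670I (CRISPR/Cas9 T670I knock-in, clone confirmed by Sanger sequencing) or GIST-5R cells in DMEM with 10% FBS. Cells then lysed and phospho-proteins detected by standard Western blotting.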

Mast/stem cell growth factor receptor Kit (Homo sapiens), P10721 [UNDEFINED MUTATION], sequence (P10721 whole entry, looked up, stated change not applied): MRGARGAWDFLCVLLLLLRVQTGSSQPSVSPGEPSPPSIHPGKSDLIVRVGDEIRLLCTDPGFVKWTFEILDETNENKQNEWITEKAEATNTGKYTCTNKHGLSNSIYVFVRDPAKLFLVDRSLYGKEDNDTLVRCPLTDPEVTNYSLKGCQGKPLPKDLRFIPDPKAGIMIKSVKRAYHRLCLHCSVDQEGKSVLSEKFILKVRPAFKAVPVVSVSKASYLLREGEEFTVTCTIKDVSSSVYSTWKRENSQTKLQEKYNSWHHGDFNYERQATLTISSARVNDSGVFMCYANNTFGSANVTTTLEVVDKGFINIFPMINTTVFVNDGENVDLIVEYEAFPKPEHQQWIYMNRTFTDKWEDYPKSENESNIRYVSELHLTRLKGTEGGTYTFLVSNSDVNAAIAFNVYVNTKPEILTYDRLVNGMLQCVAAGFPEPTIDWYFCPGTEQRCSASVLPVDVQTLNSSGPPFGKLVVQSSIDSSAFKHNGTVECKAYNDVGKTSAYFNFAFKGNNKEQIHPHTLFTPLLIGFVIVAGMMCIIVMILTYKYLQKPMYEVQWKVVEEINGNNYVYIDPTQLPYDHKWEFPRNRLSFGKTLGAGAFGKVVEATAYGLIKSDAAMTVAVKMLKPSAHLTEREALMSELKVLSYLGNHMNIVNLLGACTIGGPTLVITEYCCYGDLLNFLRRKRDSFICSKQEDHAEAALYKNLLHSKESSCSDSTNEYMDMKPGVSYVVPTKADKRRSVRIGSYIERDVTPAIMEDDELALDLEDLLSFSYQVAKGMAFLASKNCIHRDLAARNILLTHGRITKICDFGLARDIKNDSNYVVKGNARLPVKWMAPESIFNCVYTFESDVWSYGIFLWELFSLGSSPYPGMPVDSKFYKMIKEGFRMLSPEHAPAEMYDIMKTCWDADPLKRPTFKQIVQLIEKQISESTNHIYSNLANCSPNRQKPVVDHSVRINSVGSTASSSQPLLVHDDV

O=C(CC(=O)Nc1ccc2c(/C=C/c3ccccn3)n[nH]c2c1)Nc1cccc(F)c1
inhibition: Active
